# In ChEMBL document CHEMBL1123482, “Synthesis and dopaminergic activity of some halogenated mono- and dihydroxylated 2-aminotetralins” (1986):
# Calls of active or inactive are those of the source. The rule behind the calls is not given here.
# Assays:
# [1] = biological target: D(2) dopamine receptor (Bos taurus) (UniProt P20288); assay: Affinity for Dopamine receptor D2 was evaluated from the ability to displace [3H]spiroperidol from homogenized bovine pituitary
# Method in brief: (§1)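 Bovine anterior pituitary homogenate with [3H]spiroperidol ~0.25 nM. Screened at 10^-5 and 10^-7 M; where displacement was 50% or more, IC50 was determined. KBind = IC50/(1 + L/KD), spiroperidol KD 0.3 nM.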
# [2] = biological target: D(1A) dopamine receptor (Rattus norvegicus) (UniProt P18901); assay: Affinity for Dopamine receptor D1 binding sites was evaluated in a test involving displacement of [3H]- fenoldopam in rat striatum; type: tissue-based
# [3] = biological target: D(1A) dopamine receptor (Rattus norvegicus) (UniProt P18901); assay: Stimulation of dopamine-sensitive rat caudate adenylate cyclase or antagonism of dopamine stimulus as measure of D1 efficacy; No stimulation; type: functional
# Oryctolagus cuniculus [4] = species: Oryctolagus cuniculus; assay: The D2 efficacy was evaluated in isolated perfused rabbit ear artery test; No response at 1 uM; type: functional
# Method in brief: (§2)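 Isolated perfused rabbit ear artery given brief intermittent nerve stimulation; concentration-dependent inhibition of the constrictor response measured. EC50 is the concentration giving 50% inhibition of constriction. Antagonist KB values for (S)-sulpiride determined by the Furchgott method, in nM.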
# [5] = biological target: D(1A) dopamine receptor (Rattus norvegicus) (UniProt P18901); assay: The ability of a compound to stimulate dopamine-sensitive rat caudate adenylate cyclase or to antagonise the stimulant of dopamine was used as measure of D1 efficacy; type: functional
# [6] = biological target: D(2) dopamine receptor (Bos taurus) (UniProt P20288); assay: Affinity for Dopamine receptor D2 was evaluated from the ability to displace [3H]spiroperidol from homogenized bovine uM; settings: concentration not given here; method in brief: as §1
# Oryctolagus cuniculus [7] = species: Oryctolagus cuniculus; assay: The D2 efficacy was evaluated in isolated perfused rabbit ear artery test; type: functional; settings: read-out: ED50 (the source's name); method in brief: as §2
# D(2) dopamine receptor (Bos taurus), sequence (P20288 whole entry, the tested form may be a part): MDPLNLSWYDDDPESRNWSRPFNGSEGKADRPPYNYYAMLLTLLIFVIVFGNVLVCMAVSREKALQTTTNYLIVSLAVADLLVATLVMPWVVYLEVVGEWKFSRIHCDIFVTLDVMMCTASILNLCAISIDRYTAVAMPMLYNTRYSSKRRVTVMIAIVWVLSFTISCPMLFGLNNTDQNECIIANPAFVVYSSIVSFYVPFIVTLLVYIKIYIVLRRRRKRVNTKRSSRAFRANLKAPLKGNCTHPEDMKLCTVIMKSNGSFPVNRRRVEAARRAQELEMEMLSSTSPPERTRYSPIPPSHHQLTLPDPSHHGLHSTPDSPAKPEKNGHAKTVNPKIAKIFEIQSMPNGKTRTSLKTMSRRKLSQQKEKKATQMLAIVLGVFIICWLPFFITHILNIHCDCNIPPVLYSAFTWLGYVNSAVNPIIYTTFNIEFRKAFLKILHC
# D(1A) dopamine receptor (Rattus norvegicus), sequence (P18901 whole entry, the tested form may be a part): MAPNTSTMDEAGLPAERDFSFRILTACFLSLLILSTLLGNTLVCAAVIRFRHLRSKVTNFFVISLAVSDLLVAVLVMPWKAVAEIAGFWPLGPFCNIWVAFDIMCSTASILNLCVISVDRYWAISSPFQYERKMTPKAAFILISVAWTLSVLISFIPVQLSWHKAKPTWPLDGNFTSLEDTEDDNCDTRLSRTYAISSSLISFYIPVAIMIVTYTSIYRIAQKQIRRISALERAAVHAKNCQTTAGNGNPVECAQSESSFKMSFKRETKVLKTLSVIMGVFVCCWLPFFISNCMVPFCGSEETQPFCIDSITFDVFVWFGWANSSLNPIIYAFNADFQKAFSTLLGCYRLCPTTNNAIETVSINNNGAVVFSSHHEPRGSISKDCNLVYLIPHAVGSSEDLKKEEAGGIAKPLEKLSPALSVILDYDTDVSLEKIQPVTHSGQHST
SMILES,K Bind [1] [µM],K Bind [2] [µM],ED50 [3],ED50 (Oryctolagus cuniculus [4]),ED50 [5] [µM],inhibition [6] [%],EC50 (Oryctolagus cuniculus [7]) [µM]
CCCN(CCc1ccc(O)cc1)C1CCc2cc(O)c(O)c(Cl)c2C1 (stereo not drawn),0.033,0.27,,,,,
NC1CCc2cc(Cl)c(O)cc2C1 (stereo not drawn),1.05,1.44,inactive,inactive,,,
CN(C)C1CCc2cc(O)c(Cl)cc2C1 (stereo not drawn),0.09,2.3,inactive,,,,
NC1CCc2cc(F)c(O)cc2C1 (stereo not drawn),0.66,0.37,,,,,
NC1CCc2c(ccc(O)c2Cl)C1 (stereo not drawn),11.6,> 10,,,,,
NC1CCc2cc(O)c(O)cc2C1 (stereo not drawn),0.21,0.07,,,2.7,,
NC1CCc2cc(O)c(Cl)cc2C1 (stereo not drawn),4.47,1.97,inactive,,,,
NCCc1ccc(O)c(O)c1,,,,,3.5,,
Oc1ccc(CCNC2CCc3cc(O)c(O)c(Cl)c3C2)cc1 (stereo not drawn),0.41,0.145,,,,,
CCCN(CCC)C1CCc2cc(O)c(Cl)cc2C1 (stereo not drawn),0.9,8.23,inactive,,,,
CN(C)C1CCc2cc(F)c(O)cc2C1 (stereo not drawn),0.47,0.76,,,,,
CN(C)C1CCc2cc(Cl)c(O)c(Cl)c2C1 (stereo not drawn),,> 20,,,,29,
NC1CCc2c(cc(O)c(O)c2F)C1 (stereo not drawn),0.52,0.074,,,1.6,,
CCCN(CCC)C1CCc2c(ccc(O)c2Cl)C1 (stereo not drawn),0.85,2.25,,,,,
CCCN(CCC)C1CCc2cc(F)c(O)cc2C1 (stereo not drawn),0.43,1.74,,,,,
NC1CCc2cc(Cl)c(O)c(Cl)c2C1 (stereo not drawn),,2.97,,,,30,
NC1CCc2cc(O)c(O)c(F)c2C1 (stereo not drawn),1.27,0.062,,,2.2,,
CCCN(CCC)C1CCc2cc(O)c(O)c(Cl)c2C1 (stereo not drawn),0.24,0.62,,,,,
CCCN(CCC)C1CCc2cc(Cl)c(O)c(Cl)c2C1 (stereo not drawn),10.4,> 10,inactive,,,,
NC1CCc2c(cc(O)c(O)c2Cl)C1 (stereo not drawn),0.47,0.84,inactive,,,,
CN(C)C1CCc2cc(Cl)c(O)cc2C1 (stereo not drawn),1.55,2.63,inactive,,,,
CCCN(CCC)C1CCc2cc(Cl)c(O)cc2C1 (stereo not drawn),1.63,4.71,inactive,,,,
CN(C)C1CCc2c(ccc(O)c2Cl)C1 (stereo not drawn),3.5,5.95,,,,,
CCCN(CCC)CC1CCc2cc(F)c(O)cc2C1 (stereo not drawn),14.1,> 50,,,,,
NC1CCc2cc(O)c(O)c(Cl)c2C1 (stereo not drawn),3.16,0.043,,,1.4,,536
